Measured values as given in publication PMC7807167 (Methods (San Diego, Calif.), 2021).
Where two headings read alike, the source gives them in different places.

Legend:
[1] = system: SARS-CoV-2/MT020880; assay type: cell-based; conditions: for IC50_Viral Entry blocking assay: ‘Very wide’ = some activity at high concentrations too staggering to plot
[2] = system: SARS-CoV-2/MT020880; assay type: cell-based; conditions: for IC-50_Viral Spread assay: ‘Very wide’ = some activity at high concentrations too staggering to plot
[3] = system: SARS-CoV-2; assay type: cell-based; conditions: for inhibitory activity against SARS-CoV-2: concentration range tested; for anti-SARS-CoV-2 activity at 25 µM: Fig 6, Fig 7
[4] = system: ATCC Vero E6 cells; conditions: for Cytotoxicity: Vero E6, tested range up to 50 μM
[5] = target: T1, 3CLpro (Severe acute respiratory syndrome coronavirus 2, UniProt P0DTD1); experiment: Preliminary compound screening for 3CLpro inhibitors; assay type: biochemical, SARS-CoV-2; conditions: four concentrations, 1–50 µM, 3CLpro 0.4 µM, TVLQ-AMC 40 µM
In short: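 Duplicate wells, 25 °C. Test compound (1–50 µM) or DMSO (0 µM) preincubated about 5 min with 3CLpro (0.4 µM) in Tris-HCl pH 7.3, 1 mM EDTA. Started with TVLQ-AMC (40 µM), shaken 5 s, emission 440 nm (excitation 364 nm) read 1 min–3 h. Controls: 6–8 DMSO wells, 2 no-enzyme wells. Two replicate screens; emission normalized to 0 µM at 3 h.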

[6] = target: T1, 3CLpro; experiment: 3CLpro enzyme inhibition assay; assay type: biochemical, SARS-CoV-2
In short: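 Inhibitor (0–1000 µM) preincubated about 5 min with 3CLpro (0.4 µM) in Tris-HCl pH 7.3, 1 mM EDTA, triplicate, 25 °C. Started with TVLQ-AMC (40 µM) at fixed concentration, shaken 5 s. Fluorescence (excitation 364 nm) read continuously over time.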

Row | Compound | IC50_Viral Entry blocking assay [1] | IC-50_Viral Spread assay [2] | inhibitory activity against SARS-CoV-2 [3] | Cytotoxicity [4] | activity in 3CLpro screening (rate of substrate cleavage) [5] | IC50 [6] | anti-SARS-CoV-2 activity at 25 µM [3] | Percent inhibition at 50 µM ([1]; viral entry assay, 50 µM) | Percent inhibition at 50 µM [2] | concentration with high cytotoxicity ([4]; ATCC E6 Vero cells, number of nuclei counted)
1 | OC[C@H]1O[C@@H](O[C@@H]2[C@@H](CO)OC(O)(CO)[C@H]2O)[C@H](O)[C@@H](O)[C@H]1O (mixture of isomers) [Lactulose] | nil | nil | no observed inhibitory activity | Nontoxic within tested conc. range | – | – | – | – | – | –
2 | NCC[C@H](O)C(=O)N[C@@H]1C[C@H](N)[C@@H](O[C@H]2O[C@H](CN)[C@@H](O)[C@H](O)[C@H]2O)[C@H](O)[C@H]1O[C@H]1O[C@H](CO)[C@@H](O)[C@H](N)[C@H]1O [Amikacin hydrate] | (Very wide) | (Very wide) | – | Nontoxic within tested conc. range | – | – | – | – | – | –
3 | [H]/N=C(/N)SCCCn1cc(C2=C(c3cn(C)c4ccccc34)C(=O)NC2=O)c2ccccc21 [Bisindolylmaleimide IX] | – | – | – | Nontoxic within tested conc. range | significant activity | 114 ± 5.2 µM | – | – | – | –
4 | O=C(CCCN1CCC(O)(c2ccc(Cl)cc2)CC1)c1ccc(F)cc1 [Haloperidol] | – | – | – | Non-toxic within tested conc. range | very mild activity | – | 9.8% | – | – | –
5 | COCC(=O)Nc1c(I)c(C(=O)NCC(O)CO)c(I)c(C(=O)N(C)CC(O)CO)c1I (stereo not shown) [Iopromide] | nil | nil | no observed inhibitory activity | Nontoxic within tested conc. range | – | – | – | – | – | –
6 | NC[C@@H]1O[C@H](O[C@H]2[C@@H](O)[C@H](O[C@@H]3[C@@H](O)[C@H](N)C[C@H](N)[C@H]3O[C@H]3O[C@H](CO)[C@@H](O)[C@H](O)[C@H]3N)O[C@@H]2CO)[C@H](N)[C@@H](O)[C@@H]1O [Paromomycin] | – | (Very wide) | – | Nontoxic within tested conc. range | – | – | 2.3% | – | – | –
7 | C[C@@H]1O[C@@H](OC[C@H]2O[C@@H](Oc3c(-c4ccc(OCCO)c(OCCO)c4)oc4cc(OCCO)cc(O)c4c3=O)[C@H](O)[C@@H](O)[C@@H]2O)[C@H](O)[C@H](O)[C@H]1O [Troxerutin] | (Very wide) | (Very wide) | – | Nontoxic within tested conc. range | – | – | 2.8% | – | – | –
8 | Ivermectin | – | – | – | Toxic above 50 µM | – | – | – | 99% | 46% | > 16.67 µM
